≈ marks a conversion by molar mass, not a printed value.
Assays:
Format in all cases: functional
[1] = test system: Staphylococcus aureus; assay: Antimicrobial activity against methicillin-susceptible Staphylococcus aureus ATCC 25923 after 18 hrs by broth microdilution method; conditions: ATCC 25923, 18 h
[2] = test system: Staphylococcus aureus; assay: Antimicrobial activity against methicillin-susceptible Staphylococcus aureus ATCC 6538 after 18 hrs by broth microdilution method; conditions: ATCC 6538, 18 h
[3] = test system: Staphylococcus aureus; assay: Antimicrobial activity against Staphylococcus aureus Microbank 14001 after 18 hrs by broth microdilution method; conditions: Microbank 14001, 18 h
[4] = test system: Staphylococcus epidermidis; assay: Antimicrobial activity against Staphylococcus epidermidis ATCC 12228 after 18 hrs by broth microdilution method; conditions: ATCC 12228, 18 h
[5] = test system: Bacillus subtilis; assay: Antimicrobial activity against Bacillus subtilis […] after 18 hrs by broth microdilution method
[6] = test system: Bacillus cereus; assay: Antimicrobial activity against Bacillus cereus ATCC 10876 after 18 hrs by broth microdilution method; conditions: ATCC 10876, 18 h
[7] = test system: Micrococcus luteus; assay: Antimicrobial activity against Micrococcus luteus ATCC 10240 after 18 hrs by broth microdilution method; conditions: ATCC 10240, 18 h
[8] = test system: Staphylococcus aureus; assay: Ratio of MBC for methicillin-susceptible Staphylococcus aureus ATCC 25923 to MIC for methicillin-susceptible Staphylococcus aureus ATCC 25923
Summary of the method: (§1)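 MBC taken as lowest concentration giving >99.9% CFU reduction of the initial inoculum; value is MBC divided by MIC for the same strain.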

[9] = test system: Staphylococcus aureus; assay: Ratio of MBC for methicillin-susceptible Staphylococcus aureus ATCC 6538 to MIC for methicillin-susceptible Staphylococcus aureus ATCC 6538; summary of the method: as §1
[10] = test system: Staphylococcus aureus; assay: Ratio of MBC for Staphylococcus aureus Microbank 14001 to MIC for Staphylococcus aureus Microbank 14001; summary of the method: as §1
[11] = test system: Escherichia coli; assay: Antimicrobial activity against Escherichia coli ATCC 25922 after 18 hrs by broth microdilution method; conditions: ATCC 25922, 18 h
[12] = test system: Klebsiella pneumoniae; assay: Antimicrobial activity against Klebsiella pneumoniae ATCC 13883 after 18 hrs by broth microdilution method; conditions: ATCC 13883, 18 h
[13] = test system: Proteus mirabilis; assay: Antimicrobial activity against Proteus mirabilis ATCC 12453 after 18 hrs by broth microdilution method; conditions: ATCC 12453, 18 h
[14] = test system: Pseudomonas aeruginosa; assay: Antimicrobial activity against Pseudomonas aeruginosa ATCC 9027 after 18 hrs by broth microdilution method; conditions: ATCC 9027, 18 h

Row | Structure (SMILES) | MIC [1] [µM] | MIC [2] [µM] | MIC [3] [µM] | MIC [4] [µM] | MIC [5] [µM] | MIC [6] [µM] | MIC [7] [µM] | Ratio [8] | Ratio [9] | Ratio [10] | MIC [11] [µM] | MIC [12] [µM] | MIC [13] [µM] | MIC [14] [µM]
1 | O=C(O)c1cn(C2CC2)c2cc(N3CCN(Cn4nc(-c5ccc(O)cc5)n(-c5ccccc5)c4=S)CC3)c(F)cc2c1=O | 1.6 (≈ 0.98 µg/mL) | 0.39 (≈ 0.239 µg/mL) | 0.39 (≈ 0.239 µg/mL) | 0.098 (≈ 0.06 µg/mL) | 0.024 (≈ 0.0147 µg/mL) | 0.098 (≈ 0.06 µg/mL) | 1.6 (≈ 0.98 µg/mL) | <=4 | <=4 | <=4 | 0.024 (≈ 0.0147 µg/mL) | 0.049 (≈ 0.03 µg/mL) | 0.049 (≈ 0.03 µg/mL) | 0.2 (≈ 0.123 µg/mL)
2 | O=C(O)c1cn(C2CC2)c2cc(N3CCN(Cn4nc(-c5ccc(O)cc5)n(Cc5ccccc5)c4=S)CC3)c(F)cc2c1=O | 3.11 (≈ 1.95 µg/mL) | 1.56 (≈ 0.978 µg/mL) | 1.56 (≈ 0.978 µg/mL) | 0.19 (≈ 0.119 µg/mL) | 0.78 (≈ 0.489 µg/mL) | 0.19 (≈ 0.119 µg/mL) | 6.24 (≈ 3.91 µg/mL) | <=4 | <=4 | <=4 | 0.048 (≈ 0.0301 µg/mL) | 0.19 (≈ 0.119 µg/mL) | 0.024 (≈ 0.015 µg/mL) | 0.38 (≈ 0.238 µg/mL)
3 | O=C(O)c1cn(C2CC2)c2cc(N3CCN(Cn4nc(-c5cccc(O)c5)n(-c5ccc(F)cc5)c4=S)CC3)c(F)cc2c1=O | 0.76 (≈ 0.479 µg/mL) | 0.38 (≈ 0.24 µg/mL) | 0.38 (≈ 0.24 µg/mL) | 0.19 (≈ 0.12 µg/mL) | 0.095 (≈ 0.0599 µg/mL) | 0.19 (≈ 0.12 µg/mL) | 1.55 (≈ 0.978 µg/mL) | <=4 | <=4 | <=4 | 0.012 (≈ 0.00757 µg/mL) | 0.048 (≈ 0.0303 µg/mL) | 0.024 (≈ 0.0151 µg/mL) | 0.38 (≈ 0.24 µg/mL)
4 | COc1ccc(-n2c(-c3ccccc3O)nn(CN3CCN(c4cc5c(cc4F)c(=O)c(C(=O)O)cn5C4CC4)CC3)c2=S)cc1 | 0.76 (≈ 0.488 µg/mL) | 0.37 (≈ 0.238 µg/mL) | 0.18 (≈ 0.116 µg/mL) | 0.093 (≈ 0.0598 µg/mL) | 0.093 (≈ 0.0598 µg/mL) | 0.37 (≈ 0.238 µg/mL) | 1.52 (≈ 0.977 µg/mL) | <=4 | <=4 | <=4 | 0.011 (≈ 0.00707 µg/mL) | 0.047 (≈ 0.0302 µg/mL) | 0.047 (≈ 0.0302 µg/mL) | 0.76 (≈ 0.488 µg/mL)
5 | O=C(O)c1cn(C2CC2)c2cc(N3CCN(Cn4nc(-c5cccc(O)c5)n(-c5ccc(Cl)cc5)c4=S)CC3)c(F)cc2c1=O | 0.76 (≈ 0.492 µg/mL) | 0.37 (≈ 0.239 µg/mL) | 0.37 (≈ 0.239 µg/mL) | 0.093 (≈ 0.0602 µg/mL) | 0.093 (≈ 0.0602 µg/mL) | 0.18 (≈ 0.116 µg/mL) | 1.51 (≈ 0.977 µg/mL) | <=4 | <=4 | <=4 | 0.012 (≈ 0.00777 µg/mL) | 0.046 (≈ 0.0298 µg/mL) | 0.024 (≈ 0.0155 µg/mL) | 0.37 (≈ 0.239 µg/mL)
6 | O=C(O)c1cn(C2CC2)c2cc(N3CCN(Cn4nc(-c5ccccc5O)n(-c5ccc(Cl)cc5)c4=S)CC3)c(F)cc2c1=O | 0.76 (≈ 0.492 µg/mL) | 0.18 (≈ 0.116 µg/mL) | 0.093 (≈ 0.0602 µg/mL) | 0.18 (≈ 0.116 µg/mL) | 0.093 (≈ 0.0602 µg/mL) | 0.18 (≈ 0.116 µg/mL) | 1.51 (≈ 0.977 µg/mL) | <=4 | <=4 | <=4 | 0.011 (≈ 0.00712 µg/mL) | 0.023 (≈ 0.0149 µg/mL) | 0.011 (≈ 0.00712 µg/mL) | 0.37 (≈ 0.239 µg/mL)
7 | O=C(O)c1cn(C2CC2)c2cc(N3CCN(Cn4nc(-c5ccccc5O)n(-c5ccccc5)c4=S)CC3)c(F)cc2c1=O | 0.8 (≈ 0.49 µg/mL) | 0.39 (≈ 0.239 µg/mL) | 0.19 (≈ 0.116 µg/mL) | 0.098 (≈ 0.06 µg/mL) | 0.39 (≈ 0.239 µg/mL) | 0.098 (≈ 0.06 µg/mL) | 1.59 (≈ 0.974 µg/mL) | <=4 | <=4 | <=4 | 0.012 (≈ 0.00735 µg/mL) | 0.049 (≈ 0.03 µg/mL) | 0.024 (≈ 0.0147 µg/mL) | 0.39 (≈ 0.239 µg/mL)
8 | O=C(O)c1cn(C2CC2)c2cc(N3CCN(Cn4nc(-c5ccccc5O)n(Cc5ccc(Cl)cc5)c4=S)CC3)c(F)cc2c1=O | 0.74 (≈ 0.489 µg/mL) | 0.18 (≈ 0.119 µg/mL) | 0.36 (≈ 0.238 µg/mL) | 0.091 (≈ 0.0602 µg/mL) | 0.045 (≈ 0.0298 µg/mL) | 0.091 (≈ 0.0602 µg/mL) | 1.48 (≈ 0.979 µg/mL) | <=4 | <=4 | <=4 | 0.023 (≈ 0.0152 µg/mL) | 0.023 (≈ 0.0152 µg/mL) | 0.046 (≈ 0.0304 µg/mL) | 0.36 (≈ 0.238 µg/mL)
9 | COc1ccc(Cn2c(-c3ccc(O)cc3)nn(CN3CCN(c4cc5c(cc4F)c(=O)c(C(=O)O)cn5C4CC4)CC3)c2=S)cc1 | 2.97 (≈ 1.95 µg/mL) | 0.75 (≈ 0.493 µg/mL) | 0.75 (≈ 0.493 µg/mL) | 1.49 (≈ 0.979 µg/mL) | 0.18 (≈ 0.118 µg/mL) | 0.091 (≈ 0.0598 µg/mL) | 5.95 (≈ 3.91 µg/mL) | <=4 | <=4 | <=4 | 0.046 (≈ 0.0302 µg/mL) | 0.091 (≈ 0.0598 µg/mL) | 0.091 (≈ 0.0598 µg/mL) | 0.36 (≈ 0.236 µg/mL)

Reference: ChEMBL document CHEMBL3421560, “Search for factors affecting antibacterial activity and toxicity of 1,2,4-triazole-ciprofloxacin hybrids” (Eur J Med Chem, 2015)
